ARFGAP1 inh – inhibitors of rat ARFGAP1 GAP activity, primary screen, biochemical, fluorescence polarization, GDP tracer; ADP-ribosylation factor GTPase-activating protein 1 (Rattus norvegicus), Q62848; Arfgap1-stimulated ARF1 GTP hydrolysis, GDP FP detection; inhibition, % at 16.5 µM; actives 0.26% (n = 360,000);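 active means inhibition above a per-plate limit, mean inhibition of low control wells plus 3 SD, cut at about 25% in these data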
Target sequence (Q62848 1-136 limits assumed): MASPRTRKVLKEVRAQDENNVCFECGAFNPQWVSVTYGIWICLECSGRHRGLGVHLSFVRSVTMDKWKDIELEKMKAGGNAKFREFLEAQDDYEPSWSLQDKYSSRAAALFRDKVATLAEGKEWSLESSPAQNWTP
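Material: rat Arfgap1 catalytic domain, aa 1-136; also added: human ARF1(Δ1-17)-GTP substrate; compound dosing: one concentration, 16.5 µM, DMSO 1.26%; incubation: GTP hydrolysis reaction 2 h at 25 °C; measured by: Tracer-displacement fluorescence polarization with EDTA stop, 620/688 nm; evaluation: % inhibition from polarization; repeats: one replicate per compound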
Rin1 Abl inh – inhibitors of Rin1-Abl protein binding, primary screen, biochemical, TR-FRET | AID 588664, 2011 | Tyrosine-protein kinase ABL1 (Homo sapiens) + Ras and Rab interactor 1 (Homo sapiens), … | actives 0.4% (n = 360,000) | inhibition, % at 7.35 µM; in the data active means inhibition above about 5%, passing the limit was not always enough
ASAP1 inh – inhibitors of human ASAP1 ArfGAP activity, primary screen, biochemical, fluorescence polarization | Arf-GAP with SH3 domain, ANK repeat and PH domain-containing protein 1 (Homo sapiens), … | ASAP1-stimulated ARF1 GTP hydrolysis, GDP FP detection | inhibition, % at 16.5 µM | actives 0.19% (n = 360,000) | AID 624377, 2012; in the data active means inhibition above about 25%
GalR3 antagonist – GalR3 antagonists in HEK293 cells, primary screen, cell-based, fluorescence readout | inhibition, % at 3 µM | HEK293 GalR3-CNG cAMP membrane potential fluorescence; galR3 body fused to GalR1 C-terminus | actives 0.44% (n = 360,000);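 active means inhibition above the screen-wide average plus 3 SD, cut at about 13% in these data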;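 further: forskolin and galanin both at EC90 stimulate the cells; cAMP rise reported by CNG channel membrane potential dye signal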
Target sequence (O60755 1-299 limits assumed): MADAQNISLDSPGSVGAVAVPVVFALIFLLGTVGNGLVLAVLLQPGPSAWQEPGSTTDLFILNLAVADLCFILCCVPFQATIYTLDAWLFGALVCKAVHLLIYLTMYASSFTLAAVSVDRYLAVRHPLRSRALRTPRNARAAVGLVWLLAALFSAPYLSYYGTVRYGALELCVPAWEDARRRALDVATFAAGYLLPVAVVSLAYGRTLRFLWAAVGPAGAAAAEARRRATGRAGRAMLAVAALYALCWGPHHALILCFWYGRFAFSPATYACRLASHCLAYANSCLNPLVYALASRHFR
GalR3 conf – GalR3 antagonist hit confirmation, cell-based, fluorescence, triplicate; shares compounds with GalR3 antagonist; HEK293 GalR3 CNG cAMP biosensor, membrane potential fluorescence; galR3 fused to GalR1 carboxy tail; challenged with forskolin and galanin at EC90; inhibition, % at 3 µM; actives 59% (n = 1,600);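 active means inhibition above the primary screen's cutoff, the mean inhibition of all screened compounds plus 3 SD, cut at about 13% in these data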
HEK-CNG parental – nonspecific cAMP agonists in parental HEK-CNG cells, counter-screen for GalR3 antagonist project, cell-based, fluorescence, high throughput. shares compounds with GalR3 antagonist. HEK293-CNG parental cells, cAMP membrane potential fluorescence; normalised: DMSO wells 0%, forskolin wells 100%. activation, % at 3 µM. actives 10% (n = 1,600); in the data active means activation above about 1.3%
Of the large screens only hits and unclear results are named; the others gave an inactive call (follow-up assays come after a bar, where shown). Most compounds without a hit are left out; they make up all but 1.2% or so of the library.

CC(=O)O[C@@H]1C=C[C@@H](C#Cc2ccc(C(C)(C)C)cc2)O[C@@H]1COC(=O)Nc1ccccc1	none (no result: Rin1 Abl inh)
COc1ccc(NC(=O)COC(=O)Cn2cnc3ccccc32)cc1	none
Cc1ccccc1CN1[C@@H](C)[C@H](c2ccccc2)Oc2cccc(N3CCCC3)c2S1(=O)=O	none (no result: Rin1 Abl inh)
O=c1cc(-c2ccc(O)cc2)oc2c(C3O[C@H](CO)[C@@H](O)[C@H](O)[C@H]3O)c(O)cc(O)c12 (stereo not given in full)	none
COC(=O)C1=C(C)N(Cc2ccc(C(F)(F)F)cc2)C(=NCc2ccc(C(F)(F)F)cc2)NC1c1ccccc1C(F)(F)F (stereo not given)	none (no result: Rin1 Abl inh)
c1ccc(Nc2nc(NCc3ccco3)c3ccccc3n2)cc1	none
COCCN(C(=O)COC(=O)CCS(=O)(=O)c1ccccc1)c1c(N)n(Cc2ccccc2)c(=O)[nH]c1=O	GalR3 antagonist 14 | GalR3 conf inactive | HEK-CNG parental inactive
COCC(C)n1c(C)cc(C(=O)COC(=O)c2ccc3c(c2)NC(=O)CS3)c1C (stereo not given)	GalR3 antagonist 17 | GalR3 conf inactive | HEK-CNG parental inactive
Cc1cc(C)nc(/N=C2\NC(=O)CC3C(=O)NCCN23)n1 (stereo not given)	none
Cc1ccc(C(=O)NCC(=O)OCN2C(=O)c3ccccc3C2=O)cc1C	none
CC(=O)Nc1ccc(NC(=O)c2ccc(CN3CCc4ccccc4C3)cc2)cc1	none
Cc1[nH]c2ccccc2c1CC(=O)Nc1ccc(Nc2cccnc2)c(-c2ccc(Oc3ccccc3)cc2)c1	none (no result: Rin1 Abl inh)
CCC(C)[C@H]1CN=C(N)N1CCCc1cc(OC)c(OC)c(OC)c1 (stereo not given in full)	none
COc1ccc(C2=Nn3c(nnc3C3CCCCC3)SC2)cc1OC	GalR3 antagonist 49 | GalR3 conf 48 | HEK-CNG parental inactive
COc1cccc(C(=O)/C=C/c2ccc(OCC#N)c(OC)c2)c1	GalR3 antagonist 20 | GalR3 conf inactive | HEK-CNG parental inactive
S=C1N(c2ccccc2)C(c2ccc(Cl)cc2)N2CCCN12 (stereo not given)	none
Cn1cc(CNCc2ccc(OC(F)(F)F)cc2)c(-c2ccc3c(c2)OCCO3)n1	GalR3 antagonist 35 | GalR3 conf 92 | HEK-CNG parental 1.7
CC1=CC(=O)C(C(C)C)=C/C1=N/OS(=O)(=O)c1ccccc1	GalR3 antagonist 92 | GalR3 conf 35 | HEK-CNG parental inactive
Cc1ccc(Oc2coc3cc(OC(=O)c4cccs4)ccc3c2=O)cc1	none
O=C(Nc1cccc(F)c1)C1CCCN(S(=O)(=O)c2ccc(-n3cnnn3)cc2)C1 (stereo not given)	GalR3 antagonist 14 | GalR3 conf inactive | HEK-CNG parental inactive
CC1(C)CC(=O)C=C(c2ccc(COC(=O)c3ccc(Br)cc3)cc2)C1=O	none (no result: Rin1 Abl inh)
CCCN(CCC)CCN1CCN(C(=O)[C@H](CCc2ccccc2)NC(=O)[C@H]2O[C@@H](n3cnc4c(N)ncnc43)[C@H](O)[C@@H]2O)CC1	none (no result: Rin1 Abl inh)
Cc1noc(C)c1S(=O)(=O)N1CCCc2nc(-c3ccc(F)cc3)ccc21	none (no result: Rin1 Abl inh)
COCCCNC(=O)C[C@H]1C[C@@]2(C(=O)OC)C(=C[C@H](C3CCCC3)O[C@@H]2C)N(Cc2ccccc2)C1=O	none (no result: Rin1 Abl inh)
CC(=O)Nc1cccc(OCC(O)Cn2c(C)nc3ccccc32)c1 (stereo not given)	none
COc1ccc(CNC(=O)c2ccc(NC(=O)CC3SC(N4CCCCC4)=NC3=O)cc2)cc1 (stereo not given)	none
Cc1ccc(S(=O)(=O)n2c3ccc(Cl)cc3c3nc(C)sc32)cc1	none (no result: GalR3 antagonist) | GalR3 conf inactive | HEK-CNG parental inactive
COC(=O)C1=C(C)N(C)C(=NCc2ccc(C(F)(F)F)cc2)NC1c1cccc(F)c1 (stereo not given)	none (no result: Rin1 Abl inh)
CC[C@]12c3[nH]c4ccccc4c3CCN1C(=O)C(CC(=O)NCCCN(C)C)C[C@@H]2C(=O)N1CCN(C(=O)c2ccco2)CC1 (stereo not given in full)	none
Cc1cc2c(c(=O)o1)[C@@]1(C(=O)N(C)c3c(Br)cccc31)C1=C(CCCC1=O)O2	none (no result: Rin1 Abl inh)
CC(=O)c1ccc(NC(=O)CSc2nnc(Cn3cnc4ccccc43)o2)cc1	none
CCN=C1S/C(=C\c2cc(OCC)c(O)cc2Br)C(=O)N1CC	GalR3 antagonist 16 | GalR3 conf 21 | HEK-CNG parental inactive
O=C(COC(=O)c1ccccc1F)NNC(=O)c1ccccc1	none
CSc1cccc(NC(=O)c2ccc(CN3CCc4ccccc4C3)cc2)c1	GalR3 antagonist 47 | GalR3 conf 104 | HEK-CNG parental inactive
COc1ccc(S(=O)(=O)N2CCOC2CNC(=O)C(=O)NCCc2ccccc2OC)cc1C (stereo not given)	none (no result: GalR3 antagonist)
O=C(C=C=Nc1ccccc1)C(=O)N=C=Cc1ccccc1	GalR3 antagonist 18 | GalR3 conf inactive | HEK-CNG parental inactive
COCCN1CCN(C(=O)c2ccc3nc(Cc4ccc(OC)c(OC)c4)oc3c2)CC1	GalR3 antagonist 88 | GalR3 conf 48 | HEK-CNG parental inactive
COc1cc2c(cc1OC)-c1cc(Nc3ccccc3C)nc(=O)n1CC2	GalR3 antagonist 46 | GalR3 conf 53 | HEK-CNG parental inactive
Cc1nn(C)c(C(=O)NCc2ccc(Cl)cc2)c1Cl	GalR3 antagonist 82 | GalR3 conf 100 | HEK-CNG parental inactive
COc1cccc(S(=O)(=O)NCc2ccc(C(=O)Nc3ccc(Cl)c(Cl)c3)cc2)c1	GalR3 antagonist 17 | GalR3 conf 55 | HEK-CNG parental inactive
COc1ccc(-c2ccccc2C2Cc3nnccc3CN2)cc1 (stereo not given)	none (no result: Rin1 Abl inh)
Cc1ccc(S(=O)(=O)N(C)Cc2ccc(C(=O)N/N=C/c3ccc(OC(F)F)cc3OC(F)F)cc2)cc1	GalR3 antagonist 80 | GalR3 conf 28 | HEK-CNG parental inactive
Cc1cc(NC(=O)CSc2nnc(-c3ccco3)o2)no1	none (no result: GalR3 antagonist) | GalR3 conf inactive | HEK-CNG parental inactive
Cc1ccc(S(=O)(=O)NC(=O)COc2ccccc2)cc1	none (no result: GalR3 antagonist) | GalR3 conf inactive | HEK-CNG parental inactive
C=CCn1c(SC2CCOC2=O)nc2sc(C)c(C)c2c1=O (stereo not given)	GalR3 antagonist 35 | GalR3 conf 36 | HEK-CNG parental inactive

Compound activity from PubChem.
